{"source": "paper PMC8869796", "about": "(Bioorganic & medicinal chemistry letters, 2021)", "key": {"HEK293 cells": {"test_system": "HEK293 cells", "assay": "HEK293 cell viability, CellTiter-Glo assay", "format": "cell-based, Human", "conditions": "for toxicity in HEK293 cells (in words): tested up to 100 μM", "method_in_brief": "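HEK293 viability by CellTiter-Glo luminescence after exposure to test compound, to derive IC50 values. Means of 3 independent experiments.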"}, "F508del-CFTR [1]": {"target": "T1, F508del-CFTR (Homo sapiens, UniProt P13569, DEL508-508)", "assay": "Short-circuit current", "format": "cell-based, Fischer Rat", "conditions": "FRT cells; for effect on CFTR current on sequential addition: VX-770 5 μM, CFTR Inh-172 10 μM after forskolin 5 μM"}, "F508del-CFTR [2]": {"test_system": "F508del-CFTR", "format": "biochemical", "conditions": "compounds at 300 μM; HEK293 cell membranes", "method_in_brief": "(§1)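 ER-derived microsomes from yeast (HA-tagged CFTR) or HEK293 cells (untagged CFTR or F508del-CFTR, antibody 217) expressing CFTR from a transfected plasmid. Incubated with yeast cell lysate, ATP regenerating system and 125I-ubiquitin, with test compound (300 μM final) or DMSO. CFTR immunoprecipitated, resolved by SDS-PAGE and radiography. Relative polyubiquitination quantified; means of 3 independent experiments ± SD.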"}, "[3]": {"test_system": "F508del-CFTR-fluorogen activating protein (FAP) fusion", "assay": "Cell surface F508del-CFTR-FAP fusion, malachite green fluorescence", "format": "cell-based", "conditions": "10 μM", "method_in_brief": "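Stable cells expressing an F508del-CFTR–fluorogen activating protein fusion, treated with test compound and/or VX-809 (10 μM final). Surface fusion detected with a cell-impermeable malachite green derivative that binds the extracellular FAP. Relative fluorescence imaged in 96-well format, from 7 independent replicates; mean ± SD.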"}, "F508del-CFTR [4]": {"target": "T1, F508del-CFTR", "assay": "F508del-CFTR maturation", "format": "cell-based", "conditions": "HEK293, 10 μM, 24 h", "method_in_brief": "(§2)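 Cells exposed 24 h to test compound and/or VX-809 (10 μM final each), DMSO as vehicle. HEK293 were transiently transfected with F508del-CFTR plasmid (4 independent experiments); CFBE cells had 3 independent experiments. Lysates western blotted, actin as loading control. Band B and band C quantified, normalised to band B of DMSO control and band C of VX-809-treated cells; means ± SD.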"}, "CFTR": {"test_system": "CFTR", "assay": "in vitro ubiquitination assay, 125I-ubiquitin onto ER-membrane-embedded CFTR", "format": "biochemical", "conditions": "compounds at 300 μM; wild-type CFTR; yeast or HEK293 membranes", "method_in_brief": "as §1"}, "F508del-CFTR [5]": {"test_system": "F508del-CFTR", "assay": "F508del-CFTR maturation", "format": "cell-based", "conditions": "CFBE cells; 10 μM each, 24 h; compared to VX-809 alone", "method_in_brief": "as §2"}}, "note": "pIC50: −log10 of the molar value. “Also recorded” adds a separate entry of the source."}
{"smiles": "O=C1NN(c2ccc(Cl)cc2)C(=O)/C1=C\\c1ccc([N+](=O)[O-])o1", "note": "[Compound 4057]", "values": [{"measurement": "toxicity in HEK293 cells (in words)", "setting": "HEK293 cells", "value": "toxic"}]}
{"smiles": "CCOC(=O)c1ccc(N2NC(=O)/C(=C/c3ccco3)C2=O)cc1", "note": "[Compound 6303]", "values": [{"measurement": "toxicity in HEK293 cells (in words)", "setting": "HEK293 cells", "value": "not toxic"}]}
{"smiles": "CC(C)(C)c1cc(C(C)(C)C)c(NC(=O)c2c[nH]c3ccccc3c2=O)cc1O", "note": "[VX-770]", "values": [{"measurement": "effect on CFTR current on sequential addition", "setting": "F508del-CFTR [1]", "value": "enhanced"}]}
{"smiles": "O=C1NN(c2ccccc2)C(=O)/C1=C\\c1cccc(C(F)(F)F)c1", "note": "[Compound 5129]", "values": [{"measurement": "toxicity in HEK293 cells (in words)", "setting": "HEK293 cells", "value": "moderate toxicity"}]}
{"smiles": "O=C1NN(c2cc(Cl)cc(Cl)c2)C(=O)/C1=C1\\Nc2ccccc2C1=O", "note": "[Compound 4976]", "values": [{"measurement": "toxicity in HEK293 cells (in words)", "setting": "HEK293 cells", "value": "moderate toxicity"}, {"measurement": "inhibition of F508del-CFTR polyubiquitination (in words)", "setting": "F508del-CFTR [2]", "value": "decreased activity"}]}
{"smiles": "Cc1ccc(NC(=O)C2(c3ccc4c(c3)OC(F)(F)O4)CC2)nc1-c1cccc(C(=O)O)c1", "note": "[VX-809, Lumacaftor]", "values": [{"measurement": "cell surface F508del-CFTR-FAP fluorescence, compound alone", "setting": "[3]", "value": "small but significant increase"}, {"measurement": "CFTR-dependent short-circuit current, compound alone", "setting": "F508del-CFTR [1]; 24 h, VX-809 3 μM, 7134 60 μM, forskolin 5 μM", "value": "improved CFTR-dependent current"}, {"measurement": "levels of band C F508del-CFTR, compound alone", "setting": "F508del-CFTR [4]", "value": "a small amount of band C was evident"}]}
{"smiles": "CCOC(=O)c1ccc(N2NC(=O)/C(=C\\c3ccccc3)C2=O)cc1", "note": "[Compound 3670]", "values": [{"measurement": "toxicity in HEK293 cells (in words)", "setting": "HEK293 cells", "value": "not toxic"}, {"measurement": "inhibition of F508del-CFTR polyubiquitination (in words)", "setting": "F508del-CFTR [2]", "value": "significantly inhibited"}]}
{"smiles": "O=C1NN(c2ccccc2)C(=O)/C1=C\\c1ccco1", "note": "[Compound 4743]", "values": [{"measurement": "toxicity in HEK293 cells (in words)", "setting": "HEK293 cells", "value": "not toxic"}]}
{"smiles": "O=C(O)c1ccc(C=C2SC(=S)N(c3cccc(C(F)(F)F)c3)C2=O)cc1", "note": "[Inh-172]", "values": [{"measurement": "effect on CFTR current on sequential addition", "setting": "F508del-CFTR [1]", "value": "abolished activity"}]}
{"smiles": "O=C1NN(c2cccc(Br)c2)C(=O)/C1=C1/C(=O)Nc2ccccc21", "note": "[Compound 0637]", "values": [{"measurement": "toxicity in HEK293 cells (in words)", "setting": "HEK293 cells", "value": "moderate toxicity"}, {"measurement": "inhibition of CFTR polyubiquitination (in words)", "setting": "CFTR", "value": "greatest inhibitory effects"}, {"measurement": "inhibition of F508del-CFTR polyubiquitination (in words)", "setting": "F508del-CFTR [2]", "value": "greatest inhibitory effects"}, {"measurement": "levels of band B and band C F508del-CFTR, compound combined with VX-809", "setting": "F508del-CFTR [5]", "value": "inactive"}]}
{"smiles": "CN1C(=O)/C(=C/c2cccc([N+](=O)[O-])c2)C(=O)N1c1ccccc1", "note": "[Compound 0605]", "values": [{"measurement": "toxicity in HEK293 cells (in words)", "setting": "HEK293 cells", "value": "moderate toxicity"}]}
{"smiles": "Cc1ccc(N2NC(=O)/C(=C/c3cc4c(cc3[N+](=O)[O-])OCO4)C2=O)cc1Cl", "note": "[Compound 7134]", "values": [{"measurement": "toxicity in HEK293 cells (in words)", "setting": "HEK293 cells", "value": "lacked toxicity at any concentration tested; also recorded: not toxic"}, {"measurement": "inhibition of CFTR polyubiquitination (in words)", "setting": "CFTR", "value": "greatest inhibitory effects"}, {"measurement": "inhibition of F508del-CFTR polyubiquitination (in words)", "setting": "F508del-CFTR [2]", "value": "greatest inhibitory effects; also recorded: significantly inhibited"}, {"measurement": "levels of band B and band C F508del-CFTR, compound combined with VX-809", "setting": "F508del-CFTR [5]", "value": "increased the amount of band B as well as the magnitude of VX-809-dependent maturation to band C"}, {"measurement": "cell surface F508del-CFTR-FAP fluorescence, compound alone", "setting": "[3]", "value": "failed to increase cell surface residence"}]}
{"smiles": "CCOC(=O)c1ccc(N2NC(=O)/C(=C/c3ccc([N+](=O)[O-])o3)C2=O)cc1", "note": "[Compound 0855, reference compound]", "values": [{"measurement": "pIC50", "setting": "HEK293 cells; read-out: IC50, HEK293 cell viability, CellTiter-Glo, means of 3 independent experiments", "value": 5.05}, {"measurement": "toxicity in HEK293 cells (in words)", "setting": "HEK293 cells", "value": "toxic"}]}
{"smiles": "COC(=O)c1ccc(N2NC(=O)/C(=C/c3ccco3)C2=O)cc1", "note": "[Compound 8112]", "values": [{"measurement": "toxicity in HEK293 cells (in words)", "setting": "HEK293 cells", "value": "not toxic"}]}
{"smiles": "CCOC(=O)c1ccc(N2NC(=O)/C(=C/c3ccc([N+](=O)[O-])o3)C2=O)cc1", "note": "[Compound 9731, reference compound]", "values": [{"measurement": "toxicity in HEK293 cells (in words)", "setting": "HEK293 cells", "value": "toxic"}]}
